Calls of active or inactive are those of the source. The rule behind the calls is not given here.
Key:
Vero [1] = assay: Cytotoxicity against African green monkey Vero cells assessed as decrease in cell viability at 20 to 80 uM after 2 days by MTT assay; format: cell-based; settings: chlorocebus sabaeus, 48 h
Vero [2] = assay: Cytotoxicity against African green monkey Vero cells assessed as decrease in cell viability at 80 uM after 2 days by MTT assay; format: cell-based; settings: chlorocebus sabaeus, 48 h
[3] = system: Porcine epidemic diarrhea virus; assay: Antiviral activity against Porcine epidemic diarrhea virus infected in African green monkey Vero cells assessed as inhibition of virus-induced cytopathic effect at 40 uM after 3 days; format: functional
In short: (§1)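 Vero cells were inoculated with PEDV for 2 h, then treated with compound and incubated 3 days, with CPE inhibition as read-out. Screening was at 40 or 50 μM for non-cytotoxic compounds and at 20 μM for cytotoxic ones; the dose-response covered 20–90 μM. Azauridin was the positive control; mean ± SD, n = 3, versus virus-injected control.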

Vero [4] = assay: Cytotoxicity against African green monkey Vero cells assessed as decrease in cell viability at 90 uM after 2 days by MTT assay; format: cell-based; settings: chlorocebus sabaeus, 48 h
Vero [5] = assay: Cytotoxicity against African green monkey Vero cells assessed as decrease in cell viability at 70 uM after 2 days by MTT assay; format: cell-based; settings: chlorocebus sabaeus, 48 h
Vero [6] = assay: Cytotoxicity against African green monkey Vero cells assessed as decrease in cell viability at 20 to 70 uM after 2 days by MTT assay; format: cell-based; settings: chlorocebus sabaeus, 48 h
[7] = system: Porcine epidemic diarrhea virus; assay: Antiviral activity against Porcine epidemic diarrhea virus infected in African green monkey Vero cells assessed as decrease in nucleocapsid synthesis after 24 hrs by DAPI staining-based fluorescence microscopy; format: functional
In short: (§2)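 PEDV-infected Vero cells co-incubated with compound at 20, 40 or 80 μM for 24 h, with azauridin 20 μM as positive control. Cells fixed, permeabilized and stained with monoclonal antibody to nucleocapsid or spike. Antigen-expressing cells were scored by immunofluorescence and compared with uninfected and virus-infected controls.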

[8] = system: Porcine epidemic diarrhea virus; assay: Antiviral activity against Porcine epidemic diarrhea virus infected in African green monkey Vero cells assessed as inhibition of virus-induced cytopathic effect after 3 days; format: functional; in short: as §1
[9] = system: Porcine epidemic diarrhea virus; assay: Antiviral activity against Porcine epidemic diarrhea virus infected in African green monkey Vero cells assessed as inhibition of virus-induced cytopathic effect at 20 to 80 uM after 3 days; format: functional
[10] = system: Porcine epidemic diarrhea virus; assay: Antiviral activity against Porcine epidemic diarrhea virus infected in African green monkey Vero cells assessed as decrease in spike protein expression levels after 24 hrs by Western blot analysis; format: functional
In short: (§3)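 PEDV-infected Vero cells were incubated with or without compound for 24 h; single-compound tests were at 40 or 45 μM, and a dose series at 80, 40, 20 and 10 μM. Cells were lysed and blotted with nucleocapsid and spike antibodies. Azauridin was the positive control; mean ± SD, n = 3, versus virus-injected control.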

[11] = system: Porcine epidemic diarrhea virus; assay: Antiviral activity against Porcine epidemic diarrhea virus infected in African green monkey Vero cells assessed as decrease in spike protein expression levels at 10 to 80 uM after 24 hrs by Western blot analysis; format: functional; in short: as §3
[12] = system: Porcine epidemic diarrhea virus; assay: Antiviral activity against Porcine epidemic diarrhea virus infected in African green monkey Vero cells assessed as decrease in nucleocapsid expression levels after 24 hrs by Western blot analysis; format: functional
In short: (§4)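 Vero cells inoculated with PEDV, then incubated with or without compound (40 or 45 μM, or 10, 20, 40, 80 μM) for 24 h. Cells lysed and probed by Western blot with anti-nucleocapsid and anti-spike antibodies. Azauridin was the positive control. Values are relative to virus-infected control, mean ± SD (n = 3).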

[13] = system: Porcine epidemic diarrhea virus; assay: Antiviral activity against Porcine epidemic diarrhea virus infected in African green monkey Vero cells assessed as decrease in nucleocapsid expression levels at 10 to 80 uM after 24 hrs by Western blot analysis; format: functional; in short: as §4
[14] = system: Porcine epidemic diarrhea virus; assay: Antiviral activity against Porcine epidemic diarrhea virus infected in African green monkey Vero cells assessed as decrease in nucleocapsid synthesis at 20 to 80 uM after 24 hrs by DAPI staining-based fluorescence microscopy; format: functional; in short: as §2
[15] = system: Porcine epidemic diarrhea virus; assay: Antiviral activity against Porcine epidemic diarrhea virus infected in African green monkey Vero cells assessed as decrease in spike protein synthesis at 20 to 80 uM after 24 hrs by DAPI staining-based fluorescence microscopy; format: functional
In short: (§5)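 Virus-injected Vero cells were incubated 24 h with compound at 80, 40 or 20 μM, or with azauridin (20 μM) as positive control. Cells were then fixed, permeabilized and stained with monoclonal antibody against spike (or nucleocapsid) protein for immunofluorescence, alongside noninjected cells.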

[16] = system: Porcine epidemic diarrhea virus; assay: Antiviral activity against Porcine epidemic diarrhea virus infected in African green monkey Vero cells assessed as decrease in spike protein synthesis levels after 24 hrs by DAPI staining-based fluorescence microscopy; format: functional; in short: as §5
[17] = system: Porcine epidemic diarrhea virus; assay: Antiviral activity against Porcine epidemic diarrhea virus infected in African green monkey Vero cells assessed as decrease in nucleocapsid expression levels at 40 uM after 24 hrs by Western blot analysis; format: functional; in short: as §4
[18] = system: Porcine epidemic diarrhea virus; assay: Antiviral activity against Porcine epidemic diarrhea virus infected in African green monkey Vero cells assessed as decrease in spike expression levels at 40 uM after 24 hrs by Western blot analysis; format: functional; in short: as §3
[19] = system: Porcine epidemic diarrhea virus; assay: Antiviral activity against Porcine epidemic diarrhea virus infected in African green monkey Vero cells assessed as inhibition of virus-induced cytopathic effect at 20 uM after 3 days; format: functional; in short: as §1
[20] = system: Porcine epidemic diarrhea virus; assay: Antiviral activity against Porcine epidemic diarrhea virus infected in African green monkey Vero cells assessed as inhibition of virus-induced cytopathic effect at 20 to 90 uM after 3 days; format: functional; in short: as §1
[21] = system: Porcine epidemic diarrhea virus; assay: Antiviral activity against Porcine epidemic diarrhea virus infected in African green monkey Vero cells assessed as decrease in nucleocapsid expression levels at 45 uM after 24 hrs by Western blot analysis; format: functional; in short: as §4
[22] = system: Porcine epidemic diarrhea virus; assay: Antiviral activity against Porcine epidemic diarrhea virus infected in African green monkey Vero cells assessed as decrease in spike protein expression levels at 45 uM after 24 hrs by Western blot analysis; format: functional; in short: as §3

In the case of `CC(C)(O)[C@@H]1C=C2C(CO)=CCC[C@@]2(C)CC1`, the Activity (Vero [1]) is reported as “Toxic”.

In the case of `C=C1CC[C@@H](O)[C@]2(C)CC[C@@H](C(C)C)[C@H](O)[C@@H]12`, the Activity (Vero [2]) is reported as “Non-Toxic” and the Activity [3] is reported as “Active”.

For `C=C(C)[C@@H]1CC/C(C)=C\C[C@@H](O)C(=C)[C@@H](O)C1`, the Activity (Vero [2]) was “Non-Toxic” and the Activity [3] was “Active”.

In the case of `C=C(C)[C@@H]1CC[C@]2(C)C(=C(C)C(=O)C[C@H]2O)C1` [LIGUCYPERONOL], the Activity (Vero [4]) is reported as “Non-Toxic” and the Activity [3] is reported as “Active”.

`C=C1CCC[C@]2(C)CC[C@@H](C(C)(C)O)[C@@H](O)[C@@]12O` was tested, and the Activity (Vero [2]) was “Non-Toxic” and the Activity [3] was “Active”.

In the case of `C[C@@H]1CCC(=O)[C@@H]2CC[C@@H](C(C)(C)O)C[C@@]12C`, the Activity (Vero [2]) is reported as “Non-Toxic” and the Activity [3] is reported as “Active”.

`C=C(C)[C@H]1CCC(=C)[C@@]2(O)C[C@H](O)C(=C)[C@@H](C1)O2` was tested, and the Activity (Vero [1]) was “Toxic”.

For `CC(C)(O)[C@@H]1CC[C@@]2(C)CCC[C@@]3(CO)O[C@@]23[C@@H]1O`, the Activity (Vero [5]) was “Non-Toxic” and the Activity [3] was “Active”.

For `CC(=O)O[C@@H]1C=C(C)[C@@]2(O)CC=C(C)[C@H]2[C@@H]2OC(=O)[C@H](C)[C@H]21`, the Activity (Vero [6]) was “Toxic”.

With `CC(=O)CC[C@@H]1[C@H]2CCC(=O)[C@@H](C(C)C)[C@@H]12` the Activity (Vero [4]) was “Non-Toxic”.

In the case of `C=C(C)[C@@H]1CC[C@@]2(C)[C@H](O)C[C@@H](O)C(=C)[C@@H]2C1`, the Activity (Vero [2]) is reported as “Non-Toxic” and the Activity [3] is reported as “Active”.

For `C=C1CC[C@@H]2[C@H]([C@H]3[C@H]1CC[C@]3(C)O)C2(C)C` [SPATHULENOL], the Activity (Vero [4]) was “Non-Toxic”.

`CC(=O)O[C@H]1CC(C)=C2C(=O)C=C(C)[C@@H]2[C@H]2OC(=O)[C@@H](C)[C@@H]21` was tested, and the Activity (Vero [6]) was “Toxic”.

In the case of `C=C1CCC[C@@]2(C)CC[C@@H](C(C)(C)O)[C@@H](O)[C@@]12O`, the Activity (Vero [2]) is reported as “Non-Toxic”, the Activity [7] is reported as “Dose-dependent effect” and the Activity [8] is reported as “Dose-dependent effect”. For the same compound, the Activity [9] was “Active”, the Activity [10] was “Dose-dependent effect” and the Activity [11] was “Active”. For the same compound, the Activity [12] was “Dose-dependent effect”, the Activity [13] was “Active” and the Activity [14] was “Active”. The Activity [15] was “Active”, the Activity [16] was “Dose-dependent effect” and the Activity [17] was “Active”. For the same compound, the Activity [18] was “Active”.

With `C=C1C(=O)O[C@@H]2[C@H]3C(C)=CC(=O)C3=C(C)C[C@H](O)[C@@H]12` the Activity (Vero [1]) was “Toxic” and the Activity [19] was “Active”.

For `CC(C)(O)[C@@H]1CC[C@@]2(C)CCC[C@]3(CO3)[C@]2(O)[C@@H]1O`, the Activity (Vero [5]) was “Non-Toxic” and the Activity [3] was “Active”.

For `C=C1/C=C/[C@H](C(C)C)CCC(=C)[C@H](O)CC1`, the Activity (Vero [4]) was “Non-Toxic”, the Activity [8] was “Dose-dependent effect” and the Activity [20] was “Active”. The Activity [21] was “Active” and the Activity [22] was “Active”.

`C=C1CC[C@@H](O)[C@]2(C)C[C@@H]3[C@@H](C(C)C)[C@@H]3[C@@H]12` was tested, and the Activity (Vero [4]) was “Non-Toxic”, the Activity [8] was “Dose-dependent effect” and the Activity [20] was “Active”. The Activity [21] was “Active” and the Activity [22] was “Active”.

Reference: ChEMBL document CHEMBL4052602, “Sesquiterpenoids with Various Carbocyclic Skeletons from the Flowers of Chrysanthemum indicum” (J Nat Prod, 2017)
